One experiment concerns Mus musculus. In words: In vivo inhibition of BRD4 expression in BALB/c mouse xenografted with human MCF7 cells at 100 mg/kg, ig administered once a day for 24 days by Western blot analysis. The class given is functional, organism-based. The method in brief: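 Tumor tissues excised from MCF-7 or MDA-MB-231 xenograft mice were lysed and analysed by western blot for BRD4, c-Myc, LC3 and cleaved caspase-3.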
Background: Xenograft models place foreign cells or tissue in a host animal.

Experiment [1] concerns the target AMP-activated protein kinase, AMPK (Homo sapiens) (UniProt P54646+O43741+P54619+Q9UGJ0+Q9Y478+Q13131+Q9UGI9). In words: Inhibition of AMPK (unknown origin) at 1 to 10^6 nM using MBP as substrate after 60 mins in presence of ATP by ADO-Glo assay.
The target in experiment [2] is T1, Bromodomain-containing protein 4 (Homo sapiens, UniProt O60885). The experiment in a line: Inhibition of BRD4 in human MCF7 cells assessed as induction of AMPKalpha phosphorylation at thr172 at 1.5 uM measured up to 36 hrs by Western blot analysis. The class given is cell-based. The method, boiled down: (§1)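 MCF-7 (1.5 μM) or MDA-MB-231 (3 μM) cells treated for indicated times. Adherent and floating cells lysed in RIPA with 1 mM PMSF. Equal protein run on 10-15% SDS-PAGE, blotted to PVDF, blocked in milk or BSA, HRP/ECL detection. β-actin loading control.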
(In western blotting, separated proteins are transferred to a membrane and probed.)

For experiment [3], the target named is Bromodomain-containing protein 2 (Homo sapiens, UniProt P25440). The experiment in a line: Inhibition of recombinant human N-terminal GST-tagged BRD2 bromodomain-2 (339 to 459 residues) expressed in Escherichia coli expression system after 120 mins by TR-FRET assay. The method, boiled down: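 TR-FRET bromodomain binding. Recombinant BRD domain, BET ligand and test agent in 20 μl assay buffer with 1% DMSO final. Incubated 120 min at room temperature. Blank lacks BET ligand.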
A general note: Time-resolved FRET reads energy transfer from a long-lived donor to a nearby acceptor.

The target of experiment [4] is T2, Serine/threonine-protein kinase ULK1 (Homo sapiens) (UniProt O75385).
T2 sequence (whole entry): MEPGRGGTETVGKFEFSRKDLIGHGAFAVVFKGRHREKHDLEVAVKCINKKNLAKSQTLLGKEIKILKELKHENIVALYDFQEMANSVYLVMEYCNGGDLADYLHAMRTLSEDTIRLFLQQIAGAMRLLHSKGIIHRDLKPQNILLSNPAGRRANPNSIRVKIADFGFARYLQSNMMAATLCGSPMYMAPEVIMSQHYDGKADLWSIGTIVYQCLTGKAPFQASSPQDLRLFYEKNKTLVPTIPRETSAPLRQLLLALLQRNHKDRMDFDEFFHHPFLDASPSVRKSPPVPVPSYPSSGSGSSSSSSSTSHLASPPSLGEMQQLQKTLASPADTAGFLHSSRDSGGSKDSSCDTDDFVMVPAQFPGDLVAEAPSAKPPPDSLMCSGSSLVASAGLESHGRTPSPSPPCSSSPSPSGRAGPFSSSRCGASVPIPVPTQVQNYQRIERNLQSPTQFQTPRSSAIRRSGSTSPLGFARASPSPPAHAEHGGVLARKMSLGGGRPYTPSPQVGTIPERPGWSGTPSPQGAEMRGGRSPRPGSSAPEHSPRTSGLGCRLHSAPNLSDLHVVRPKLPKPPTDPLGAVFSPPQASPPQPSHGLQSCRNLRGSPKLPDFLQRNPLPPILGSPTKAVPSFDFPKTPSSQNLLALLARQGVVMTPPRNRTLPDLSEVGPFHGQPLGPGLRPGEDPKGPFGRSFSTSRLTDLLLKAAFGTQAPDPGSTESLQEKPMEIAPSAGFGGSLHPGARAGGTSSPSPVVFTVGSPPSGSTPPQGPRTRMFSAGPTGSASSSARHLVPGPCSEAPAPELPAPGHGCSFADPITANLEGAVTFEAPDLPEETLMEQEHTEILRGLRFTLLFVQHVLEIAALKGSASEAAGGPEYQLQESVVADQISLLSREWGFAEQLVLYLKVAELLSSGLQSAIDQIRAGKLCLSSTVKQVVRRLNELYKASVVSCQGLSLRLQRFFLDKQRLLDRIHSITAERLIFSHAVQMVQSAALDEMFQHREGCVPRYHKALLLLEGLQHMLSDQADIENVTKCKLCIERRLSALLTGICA
The experiment in a line: Activation of recombinant human ULK1 (1 to 649 residues) expressed in baculovirus infected Sf9 cells at 1 to 10^6 nM using MBP as substrate after 60 mins in presence of ATP by […] assay. The method in brief:
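ADP-Glo luminescent kinase assay; AMPK or ULK1 enzyme, substrate, ATP and compound diluted in 40 mM Tris pH 7.5, 20 mM MgCl2, 0.1 mg/ml BSA, 50 µM DTT. Enzyme (10 ng) mixed with MBP (0.1 µg/µl)/ATP (10 µM) and compound, 60 min at room temperature. ADP-Glo reagent 40 min, then detection reagent 30 min, luminescence read; signal rises with kinase activity.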

Experiment [5] relates to MCF7. The experiment in a line: Induction of autophagy in human MCF7 cells assessed as cytoplasmic vacuolization at 1.5 uM by electron microscopy. The format is functional, cell-based. The method in brief: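 MCF-7 (1.5 µM) or MDA-MB-231 (3 µM) cells treated for indicated times. Cytoplasmic vacuoles examined by transmission electron microscopy.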
Experiment [6] addresses T1, Bromodomain-containing protein 4. In words: Inhibition of BRD4 in human MDA-MB-231 cells assessed as reduction in ULK1 protein expression at 3 uM up to 36 hrs by Western blot analysis. The class given is cell-based. The method in brief:
as §1

Experiment [7] has the same target. The experiment in a line: Inhibition of BRD4 in human MDA-MB-231 cells assessed as increase in ULK1 phosphorylation at ser317 at 3 uM up to 36 hrs by Western blot analysis. The format is cell-based. The method in brief:
as §1

The target is the same in experiment [8]. The experiment in a line: Inhibition of BRD4 interaction with p53 in human MDA-MB-231 cells at 3 uM by co-immunoprecipitation assay. The class given is cell-based. The method, boiled down:
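Cells lysed in RIPA buffer (40 mM Tris-HCl pH 7.5, 150 mM NaCl, 0.5% NP-40, 5% glycerol, 10 mM NaF, protease inhibitors). Lysates incubated overnight at 4 °C with BRD4 or p53 antibody plus protein A/G beads, washed 3 times, resolved on 10% SDS-PAGE and blotted for AMPKα or p53.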

Experiment [9] deals with MDA-MB-231. The experiment in a line: Antiproliferative activity against human MDA-MB-231 cells after 24 hrs by MTT assay. The format is functional, cell-based. As to conditions: MDA-MB-231, 24 h.
The test system of experiment [10] is MCF7. In words: Inhibition of BRD4 protein expression in human MCF7 cells at 1.5 uM measured up to 36 hrs by Western blot analysis. The class given is functional, cell-based. The method in brief: as §1
For experiment [11], the system named is MDA-MB-231. The experiment in a line: Induction of autophagy in GFP-LC3 fused human MDA-MB-231 cells assessed as increase in LC3 puncta at 3 uM by fluorescence microscopy. The class given is functional, cell-based. The method in brief:
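MCF-7 or MDA-MB-231 cells transfected with eGFP-LC3 plasmid, then treated with 1.5 or 3 µM respectively for 24 h. LC3 puncta viewed by fluorescence microscopy.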

For experiment [12], the system named is MCF7. In words: Induction of autophagy in human MCF7 cells assessed as increase in LC3-2 expression at 1.5 uM by Western blot analysis. The class given is functional, cell-based. As to conditions: TDE = time-dependent effect. The method, boiled down:
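MCF-7 (1.5 µM) or MDA-MB-231 (3 µM) cells treated for indicated times. Adherent and floating cells lysed in RIPA with 1 mM PMSF, 4°C for 1 h. Equal protein run on 10-15% SDS-PAGE, transferred to PVDF, blocked with milk or BSA, probed with primary then HRP secondary antibodies, ECL detection; β-actin as loading control.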

The source made the active and inactive calls. The rule behind the calls is not given here.

Sequence of Bromodomain-containing protein 2 (P25440 whole entry, the tested form may be a part): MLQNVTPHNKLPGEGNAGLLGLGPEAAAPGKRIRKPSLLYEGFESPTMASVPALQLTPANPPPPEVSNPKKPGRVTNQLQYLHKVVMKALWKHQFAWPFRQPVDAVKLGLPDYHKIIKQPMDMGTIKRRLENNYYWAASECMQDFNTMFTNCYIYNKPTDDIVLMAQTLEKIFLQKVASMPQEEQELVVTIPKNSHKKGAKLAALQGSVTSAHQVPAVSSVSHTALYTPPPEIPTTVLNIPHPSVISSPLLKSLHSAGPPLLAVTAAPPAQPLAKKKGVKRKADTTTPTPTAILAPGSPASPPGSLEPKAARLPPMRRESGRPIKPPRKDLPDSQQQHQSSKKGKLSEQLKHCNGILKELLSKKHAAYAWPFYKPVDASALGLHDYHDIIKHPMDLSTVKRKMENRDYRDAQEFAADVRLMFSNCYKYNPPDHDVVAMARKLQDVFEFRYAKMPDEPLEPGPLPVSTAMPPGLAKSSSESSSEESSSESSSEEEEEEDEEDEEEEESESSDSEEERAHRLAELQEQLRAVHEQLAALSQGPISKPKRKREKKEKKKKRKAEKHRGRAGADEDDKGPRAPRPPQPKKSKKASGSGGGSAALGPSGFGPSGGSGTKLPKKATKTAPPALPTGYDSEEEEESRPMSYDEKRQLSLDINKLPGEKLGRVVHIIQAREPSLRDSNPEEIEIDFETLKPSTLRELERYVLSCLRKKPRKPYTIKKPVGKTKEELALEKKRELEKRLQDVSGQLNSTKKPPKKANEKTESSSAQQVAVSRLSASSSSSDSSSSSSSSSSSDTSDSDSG

By IC50 is commonly meant the point on the concentration scale where inhibition reaches its midpoint. For `Cc1cc(-c2nc3sc4c(c3c(=O)[nH]2)CCN(C)C4)cc(C)c1O`, the result with Mus musculus, in the experiment on MCF7 [5] and in the experiment on MDA-MB-231 [11] was Active. For the same compound, the inhibition entry in experiment [1] and in experiment [8] was “inactive” each time. Besides, the inhibition entry (in [2]; in [6]; in experiment [7]; in the experiment with MCF7 [10]) was “Active” throughout. Besides, the IC50 was greater than 100 µM in [3] and 3.27 µM in the experiment on MDA-MB-231 [9]. Further, the outcome in [4] was inactive. The Activity entry in the experiment on MCF7 [12] is “Tde”.
